# Experimental data as given in PMC8282703 (Clinical cancer research : an official journal of the …, 2021).
# Several values for one entry are separate records, joined by “and”; a condition that tells them apart may be missing. Identical values can stand only once. Like-named read-outs stand apart in the source and are kept apart here.
# Key:
# [1] = twice daily x 5 doses for 2 weeks, in 3-week cycles; cited from earlier work
# [2] = Plasma pharmacokinetics of adavosertib; settings: human, oral, 300 mg
# [3] = system: PKMYT1; settings: cited from earlier work
# [4] = system: pHH3, γH2AX, RAD51, pNbs1; assay: DNA damage response and mitosis markers in paired tumor biopsies; type: in vivo, patients
# In short: (§1)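 Expansion-cohort patients got 300 mg once daily on days 1-5 and 8-12 of 21-day cycles, with prophylactic anti-emetics. Paired 18-gauge core needle tumor biopsies were taken on C1D1 and C1D8 before the daily dose, after the 72-h dosing pause on days 6-7. Nuclear marker levels were assessed. pY15-Cdk, γH2AX and pNbs1 were reported as percent nuclear area positive. Patients were grouped by baseline pY15-Cdk.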
# [5] = system: advanced solid tumors; assay: Phase 1 trial of adavosertib: tumor response by RECIST 1.1
# [6] = system: phospho-Cdk1; settings: chemotherapy combinations, cited from earlier work
# [7] = system: Wee1 kinase; settings: cited from earlier work
# [8] = human, in vivo
# [9] = system: advanced solid tumors; settings: cited from earlier work
# [10] = system: Wee1 kinase; assay: Nuclear pY15-Cdk1/2 in paired tumor biopsies; type: in vivo, patients
# In short: as §1
# [11] = system: recurrent uterine serous carcinoma; settings: adavosertib monotherapy; cited from earlier work
compound,measurement,setting,value
C=CCn1c(=O)c2cnc(Nc3ccc(N4CCN(C)CC4)cc3)nc2n1-c1cccc(C(C)(C)O)n1 [adavosertib],"MTD, twice-daily regimen",[1],225 mg
same,concentration at 72 h,[2],> 5 nM
same,Inhibition of PKMYT1,[3],does not substantially inhibit PKMYT1
same,"Alanine aminotransferase increased, Grade 1-2 (%)","human, in vivo",11 (26%) patients (%)
same,"Anemia, Grade 1-2 (%)","human, in vivo",20 (47%) patients (%)
same,"Anemia, Grade 3 (%)","human, in vivo",9 (21%) patients (%)
same,"Anemia, any-grade","human, in vivo",69%
same,"Anemia, ≥ grade 3","human, in vivo",21%
same,"Anorexia, Grade 1-2 (%)","human, in vivo",17 (40%) patients (%)
same,"Aspartate aminotransferase increased, Grade 1-2 (%)","human, in vivo",11 (26%) patients (%)
same,"Dehydration, Grade 1-2 (%)","human, in vivo",5 (12%) patients (%)
same,"Dehydration, Grade 3 (%)","human, in vivo",1 (2%) patients (%)
same,"Diarrhea, Grade 1-2 (%)","human, in vivo",25 (60%) patients (%)
same,"Diarrhea, Grade 3 (%)","human, in vivo",2 (5%) patients (%)
same,Dose-limiting toxicities (type),"human, in vivo",grade 4 hematological toxicity and grade 3 fatigue
same,"Fatigue, Grade 1-2 (%)","human, in vivo",19 (45%) patients (%)
same,"Fatigue, Grade 3 (%)","human, in vivo",3 (7%) patients (%)
same,"Febrile neutropenia, Grade 3 (%)","human, in vivo",1 (2%) patients (%)
same,"Gastrointestinal adverse events (nausea, vomiting, diarrhea) that were ≥ grade 3","human, in vivo",≤ 12%
same,"Hypoalbuminemia, Grade 1-2 (%)","human, in vivo",9 (21%) patients (%)
same,"Hypocalcemia, Grade 1-2 (%)","human, in vivo",3 (7%) patients (%)
same,"Hypocalcemia, Grade 3 (%)","human, in vivo",1 (2%) patients (%)
same,"Hypocalcemia, grade 3 incidence","human, in vivo",2%
same,"Hypokalemia, Grade 1-2 (%)","human, in vivo",5 (12%) patients (%)
same,"Hypokalemia, Grade 3 (%)","human, in vivo",1 (2%) patients (%)
same,"Hypokalemia, grade 3 incidence","human, in vivo",2%
same,"Hypomagnesemia, Grade 1-2 (%)","human, in vivo",7 (17%) patients (%)
same,"Hypomagnesemia, Grade 3 (%)","human, in vivo",1 (2%) patients (%)
same,"Hypomagnesemia, grade 3 incidence","human, in vivo",2%
same,"Hyponatremia, Grade 1-2 (%)","human, in vivo",8 (19%) patients (%)
same,"Hyponatremia, Grade 3 (%)","human, in vivo",1 (2%) patients (%)
same,"Hyponatremia, grade 3 incidence","human, in vivo",2%
same,"Hypophosphatemia, Grade 1-2 (%)","human, in vivo",10 (24%) patients (%)
same,"Hypophosphatemia, Grade 3 (%)","human, in vivo",6 (14%) patients (%)
same,"Hypophosphatemia, ≥ grade 3","human, in vivo",14%
same,"Leukopenia, Grade 1-2 (%)","human, in vivo",12 (29%) patients (%)
same,"Leukopenia, Grade 3 (%)","human, in vivo",5 (12%) patients (%)
same,"Leukopenia, Grade 4 (%)","human, in vivo",4 (10%) patients (%)
same,"Leukopenia, grade 4 events","human, in vivo",10%
same,"Leukopenia, ≥ grade 3","human, in vivo",21%
same,"Lymphopenia, Grade 1-2 (%)","human, in vivo",18 (43%) patients (%)
same,"Lymphopenia, Grade 3 (%)","human, in vivo",12 (29%) patients (%)
same,"Lymphopenia, any-grade","human, in vivo",71%
same,"Lymphopenia, ≥ grade 3","human, in vivo",29%
same,"Median duration until recovery, grade 3/4 leukopenia","human, in vivo",5 days
same,"Median duration until recovery, grade 3/4 lymphopenia","human, in vivo",18 days
same,"Median duration until recovery, grade 3/4 neutropenia","human, in vivo",5 days
same,"Nausea, Grade 1-2 (%)","human, in vivo",31 (74%) patients (%)
same,"Nausea, Grade 3 (%)","human, in vivo",3 (7%) patients (%)
same,"Nausea, any grade, patients","human, in vivo",81%
same,"Nausea, vomiting, or diarrhea, each, patients","human, in vivo",> 60%
same,"Neutropenia, Grade 1-2 (%)","human, in vivo",5 (12%) patients (%)
same,"Neutropenia, Grade 3 (%)","human, in vivo",4 (10%) patients (%)
same,"Neutropenia, Grade 4 (%)","human, in vivo",5 (12%) patients (%)
same,"Neutropenia, grade 4 events","human, in vivo",12%
same,"Thrombocytopenia, Grade 1-2 (%)","human, in vivo",13 (31%) patients (%)
same,"Thrombocytopenia, Grade 3 (%)","human, in vivo",5 (12%) patients (%)
same,"Thrombocytopenia, Grade 4 (%)","human, in vivo",1 (2%) patients (%)
same,"Thrombocytopenia, grade 4 events","human, in vivo",2%
same,"Vomiting, Grade 1-2 (%)","human, in vivo",24 (57%) patients (%)
same,"Vomiting, Grade 3 (%)","human, in vivo",5 (12%) patients (%)
same,DLTs at dose levels other than 400 mg QD,in vivo,No DLTs
same,Recommended phase 2 dose (RPh2D),once daily on days 1-5 and 8-12 in 21-day cycles,300 mg
same,"Upper respiratory infection, Grade 3 (%)","once-daily adavosertib, n = 42 patients",1 (2%) patients (%)
same,Nuclear pHH3 levels between baseline and C1D8,[4]; 8 patients,generally unchanged
same,Changes in tumor levels of nuclear RAD51,"[4]; 8 patients, baseline vs C1D8",None of the 8 patients evaluable for pharmacodynamic response showed changes
same,Levels of DNA repair markers (γH2AX and/or pNbs1) at C1D8,[4]; both patients with significantly decreased pY15-Cdk,significant increases
same,"pHH3 positivity at C1D8, patient 1010056","[4]; from 1.1% at baseline, best response PD, p < 0.0001",4.1 % cells positive
same,"Median number of treatment cycles, patients with SD","[5]; 20 patients, range 2-26",4 cycles
same,Patients with SD receiving ≥ 11 cycles of treatment,[5]; of 20 patients with SD,5 patients
same,Patients with best response of SD for ≥ 9 months,[5]; once-daily adavosertib,5 patients
same,Overall response rate,"[5]; once-daily adavosertib, 42 enrolled patients, 90% confidence interval [6%, 26%]",14%
same,Patients with PR at the 400 mg dose level,"[5]; out of the 3 enrolled, both ovarian cancer, dose-reduced to 300 mg",2 patients
same,Patients with PR at the MTD (300 mg),[5]; out of the 26 enrolled at the MTD,4 patients
same,Target suppression (phospho-Cdk1 attenuation),[6]; adavosertib twice daily at 25 mg,not at 25 mg
same,Target suppression (phospho-Cdk1 attenuation),[6]; adavosertib twice daily at 200 mg or 225 mg,significant target suppression
same,"Reduction of nuclear pY15-Cdk, twice-daily arm, individual patients","[7]; 2-5 hours after dose 5, 2 of 2 patients",84% and 90%
same,"Wee1 kinase suppression (pY15-Cdk1/2 reduction), twice-daily arm",[7]; tumor biopsies 2-5 hours after the fifth dose,80-90%
same,Plasma concentrations day 5 versus day 1,[8],higher on day 5 compared to day 1
same,"Overall response rate, twice-daily adavosertib","[9]; 25 enrolled patients, 90% confidence interval [1%, 23%]",8%
same,"PRs, twice-daily adavosertib",[9]; among 25 enrolled patients,2 patients
same,Increases in nuclear pY15-Cdk at C1D8,"[10]; 4 of 5 patients with low baseline pY15-Cdk (≤ 2.2% NAP), p < 0.0001",192%-1094%
same,Patients with tumor pY15-Cdk levels higher than baseline on C1D8 (pre-dose),[10]; of 8 patients with evaluable biopsy pairs (of 5 with low baseline),4 patients
same,Preliminary overall response rate,[11],29%
